# Assay outcomes from PubChem BioAssay.
# Vif inh: HIV Vif inhibition; HEK293T cells, Vif self-association by quenched fluorescence, imaging, 24 h; inhibition, % at 7.49 µM; 0.35% of 340,000 active; in the data active = inhibition above about 50%, passing the limit was not always enough
# H9c2 TAG inh: triacylglycerol accumulation inhibition; H9c2 cells, Nile Red lipid (TAG) fluorescence; cells loaded with 200 µM oleic acid; inhibition, % at 12.5 µM; 0.66% of 230,000 active; AID 651582;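 active = pattern-corrected inhibition of lipid staining of at least 50% with the nuclear-stain viability signal not falling by more than 50%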;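 note: 0% = DMSO wells and 100% = triacsin C control wells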
# SMARCA2 activ: SMARCA2 function activation, primary screen; MG213 cells, MMTV-luciferase reporter, dexamethasone, overnight; activation, % at 9.1 µM; 1% of 370,000 active; in the data active = activation above about 7.8%;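 note: 0% = vehicle wells and 100% = reference activator wells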
# SR-BI DiI-HDL act: SR-BI HDL lipid transfer activation | 0.096% of 320,000 active | activation, % at 12.5 µM | CHO ldlA[mSR-BI] cells, DiI-HDL uptake fluorescence, 3 h; 100 = double the neutral-control signal | AID 504775;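 active = mean replicate activation of at least 60% and every replicate at or above 60%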;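 note: 0% = median plate neutral-control signal and 100% = twice that signal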
#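 Material: SR-BI-overexpressing, LDLR-lacking CHO cells; schedule: compound exposure 3 h, 37 °C; reagent: DiI-labelled HDL at 10 µg/mL final; technique: bottom-read fluorescence, 550/595 nm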
# SR-BI HDL uptake: mouse SR-BI HDL lipid transfer inhibition; Q61009; ldlA[mSR-BI] CHO cells, DiI-HDL uptake fluorescence, 3 h; inhibition, % at 12.5 µM; 0.96% of 320,000 active;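 active = mean replicate inhibition of at least 70% and a set share of replicates each scoring 70 or more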;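 note: 0% = median of neutral control wells and 100% = median of positive control wells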
# Target sequence (Q61009 whole entry, looked up): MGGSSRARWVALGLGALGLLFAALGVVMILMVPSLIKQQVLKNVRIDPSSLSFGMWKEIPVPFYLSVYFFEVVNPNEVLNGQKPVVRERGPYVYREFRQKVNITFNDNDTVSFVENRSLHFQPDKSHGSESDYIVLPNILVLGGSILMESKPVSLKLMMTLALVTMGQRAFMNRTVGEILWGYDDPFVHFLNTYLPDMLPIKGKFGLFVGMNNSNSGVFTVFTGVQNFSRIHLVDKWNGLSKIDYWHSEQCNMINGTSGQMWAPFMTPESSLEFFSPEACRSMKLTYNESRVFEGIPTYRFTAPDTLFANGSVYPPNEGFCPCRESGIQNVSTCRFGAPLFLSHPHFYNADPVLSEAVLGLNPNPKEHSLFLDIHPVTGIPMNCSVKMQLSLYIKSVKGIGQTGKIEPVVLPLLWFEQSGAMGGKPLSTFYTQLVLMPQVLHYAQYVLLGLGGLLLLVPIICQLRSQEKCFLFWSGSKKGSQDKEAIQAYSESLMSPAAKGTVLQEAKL
# * marks the source's active call; other numbers are inactive results; ? = inconclusive; · = no result given; + = active, no number. Sampled rows, rich in hits. Any-hit rate of the full collection: about 2.5%.
SMILES,Vif inh,H9c2 TAG inh,SMARCA2 activ,SR-BI DiI-HDL act,SR-BI HDL uptake
NC(=O)c1ncn([C@@H]2O[C@H](C(=O)N[C@H](Cc3c[nH]c4ccccc34)C(=O)N3CCN(C(=O)N4CCOCC4)CC3)[C@@H](O)[C@H]2O)n1,·,·,0,·,·
NNC(=O)c1cc2c(s1)-c1cc(Cl)ccc1SC2,·,8,-2,-99,99*
Cc1ccc(NC(=S)N(CCCN2CCCC2)Cc2cccn2Cc2ccc(Cl)cc2)cc1C,-3,25,6,-13,13
CCCCS(=O)(=O)N1C2=NC(C(=O)OCC)=C(C(=O)OCC)C3N(Cc4ccc(C#N)cc4)c4ccccc4[C@]23C[C@H]1C(=O)OC (stereo partly specified),·,·,3,·,·
O=C(CCCOc1ccc(Br)cc1)NNC(=O)c1ccncc1,67*,-5,-3,23,-23
CC1CC(C)CN(C(=O)COC(=O)CNC(=O)C23CC4CC(CC(C4)C2)C3)C1 (stereo unspecified),26,-5,-3,34,-34
Nc1[nH]c(C(=O)c2ccc(Br)cc2)c(-c2ccncc2)c1C(=O)NCCc1c[nH]c2ccccc12,·,·,-2,·,·
O=C(NNC1=C(C(=O)C(F)(F)F)CCC1)c1ccccc1O,1,3,-1,-150,150*
C=C1c2cccc(OC)c2O[C@H](C(=O)OCC)[C@@H]1CC(CC)CCCC (stereo partly specified),-5,7,-3,-84,84*
Nc1ccc(-c2cc3ccccc3oc2=O)cc1,-5,8,-10,-4,4
CCn1c(CNC(=O)c2ccccc2F)nnc1SCC(=O)NC1CCCCC1,-15,·,1,7,-7
COc1cc(/C=N/NC(=O)c2cc3ccccc3cc2O)ccc1OCCN1CCCCC1,-3,·,1,-77,77*
c1ccc(-c2sc3ccccc3c2-c2ccc(OCCN3CCCCC3)cc2)cc1,-2,17,4,15,-15
COc1cccc(/C=N/NC(=O)c2cc3c(OC)ccc(OC)c3[nH]2)c1O,12,·,-4,-144,144*
Cc1cccc(Nc2nc(-c3ccc(O)c(O)c3)cs2)n1,64*,34,0,-11,11
Cn1cc(C(=O)N/N=C/C2=C(N3CCOCC3)C(=C\c3ccccc3)/CC2)ccc1=O,?,·,-2,-47,47
COc1ccccc1C(=O)Nc1cc2cc(Br)ccc2oc1=O,17,-7,-2,-15,100*
COc1cc(/C=C(/C#N)C(=O)NC(C)c2ccccc2)cc(OC)c1O (stereo unspecified),54*,·,-3,-6,6
CCN1C(=O)[C@H]2[C@@H](c3ccc(-c4cccc(Cl)c4)c(OC)c3)N[C@@](Cc3ccccc3)(C(=O)OC)[C@H]2C1=O,2,44,-1,-17,17
Cc1ccc(-n2c([O-])nc(-[n+]3ccccc3)c2C=O)cc1,51*,·,-2,15,-15
Cc1ccc(C(=O)Nc2ccc(N3CCN(C(=O)c4ccco4)CC3)cc2)c(Cl)c1,-4,·,-4,-85,85*
c1cc2ccn(CC3CC3)c2cc1-c1ccc2ccn(CC3CC3)c2c1,·,·,-2,·,·
CCOC(=O)[C@@]12CCC3=C1N(CCC3)C(=O)[C@H](CC(=O)NCc1cccc3ccccc13)C2,·,·,-1,·,·
COc1ccc(CNC(=O)OC2CC3CC2[C@H]2CCCCN2C3)cc1 (stereo partly specified),·,·,2,·,·
Cc1nn(-c2ccccc2)c(C)c1C(=O)NCCc1ccccc1,-16,·,8.0*,·,·
SMILES,Vif inh,H9c2 TAG inh,SMARCA2 activ,SR-BI DiI-HDL act,SR-BI HDL uptake
CC(=O)c1cc(CC=C(C)C)c(O)c(CC=C(C)C)c1O,64*,-4,-1,-20,20
CC(C)[C@@H](C)/C=C/[C@@H](C)[C@H]1CC[C@@H]2[C@]1(C)CCC1[C@]23C=C[C@]2(C[C@@H](O)CC[C@]12C)N(c1ccc(Br)cn1)O3 (stereo partly specified),·,·,-3,·,·
COc1ccc(-c2[nH]n(-c3ccc([N+](=O)[O-])cc3)c(=O)c2C=NCc2ccccc2)cc1,-1,17,0,-87,87*
Cc1[nH]n(-c2ccccc2)c(=O)c1/C=N/NC(=O)c1cccc([N+](=O)[O-])c1,3,20,0,-112,112*
COc1ccc(/C=C/C(=O)OCC(=O)c2ccc[nH]2)cc1,-14,4,-1,4,-4
CC1=C(C#N)C(=O)N(C)C(C)(C)C1,-12,8,0,140*,-140
COc1ccc(OC)c(NC(=O)c2ccc(OCC(=O)N3CCOCC3)c(OC)c2)c1,-4,0,-3,-73,73*
COc1cc(/C=C2\SC(=O)N(CCNC(=O)c3sc4cc(F)ccc4c3Cl)C2=O)cc(OC)c1OC,63*,10,-2,·,·
Cc1cccc(Cn2cc(COC(=O)N3CCOCC3)nn2)c1,·,·,-2,·,·
O=C(Cc1ccccc1)Nc1ccc(N2CCOCC2)cc1,59*,0,1,-4,4
CC(=O)O[C@H]1C(=O)[C@@]2(C)[C@H]([C@H](OC(=O)c3ccccc3)[C@]3(O)C[C@H](OC(=O)[C@H](O)C(NC(=O)c4ccccc4)c4ccccc4)C(C)=C1C3(C)C)[C@]1(OC(C)=O)CO[C@@H]1C[C@@H]2O (stereo partly specified),19,62,2,10,-10
COc1cc(C(=O)Nc2cccc(NC(=O)c3cccs3)c2)cc(OC)c1OC,2,·,-2,-78,78*
COc1ccc(-n2c(SCC(=O)Nc3ccc4c(c3)OCCO4)nnc2-c2ccccc2)cc1,·,·,-3,·,·
CN(c1ccc(C(=O)N2CCN(Cc3ccccc3)CC2)cc1)S(=O)(=O)c1ccc(Cl)cc1,-21,-27,2,-79,79*
O=C(COc1ccc(Cl)cc1)Nc1ccc2oc(-c3ccncc3)nc2c1,·,25,5,-41,41
Cc1cc(N)n(-c2ccccc2)n1,2,-5,1,42,-42
S=C(NCCc1ccccc1)N1CCN(C(=S)NCCc2ccccc2)CC1,9,-5,1,-20,20
CCCCCCC(=O)Nc1nc(C)c(-c2csc(Nc3ccccc3OC)n2)s1,-4,37,0,-80,80*
C[C@@]12C(=O)Nc3cc(Cl)ccc3C(=O)N1[C@H]1c3cc(Cl)ccc3OC[C@@H]1[C@@H]2c1ccccc1,-2,25,4,5,-5
CCn1c(=N)n(CC(=O)c2cccc([N+](=O)[O-])c2)c2ccccc21,-10,31,5,-54,54
CC1=CC(C)(C)Nc2ccc(OC(=O)CCN3C(=O)c4ccccc4C3=O)cc21,2,54*,-6,18,-18
C=CCOC(=O)C1=C(C)NC(SCC)=C(C#N)C1c1ccc(Cl)cc1 (stereo unspecified),8,-3,-6,-83,83*
O=S1(=O)N[C@@H](Cc2ccccc2)COc2cccc(NCCO)c21,·,·,1,·,·
COc1ccc(N2CC(C(=O)N[C@@H](C)C(=O)NC3CCCC3)CC2=O)cc1 (stereo partly specified),5,·,-3,34,-34
COc1ccccc1CNC(=O)C1CCC(CNS(=O)(=O)c2cccs2)CC1 (stereo unspecified),55*,·,2,·,·
